Data taken from ChEMBL document CHEMBL4011629, “New Disubstituted Quindoline Derivatives Inhibiting Burkitt's Lymphoma Cell Proliferation by Impeding c-MYC Transcription” (J Med Chem, 2017).
Activity calls are given as the source filed them. The rule behind the calls is not given here.

Key:
[1] = Stabilization of c-Myc Pu27 G-quadruplex DNA (unknown origin) assessed as induction of parallel G-quadruplex formation in presence of K+ ions by CD spectroscopic analysis
Procedure, shortened: (§1)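 CD spectra: Pu27 at 5 μM in 10 mM Tris-HCl pH 7.4 without or with 100 mM KCl, annealed 95 °C 5 min, slow-cooled, kept at 4 °C overnight, with ligand. Scanned 230–400 in a 4 mm quartz cuvette, 1 nm bandwidth and step, 0.5 s/point; buffer baseline subtracted.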

[2] = Stabilization of c-Myc Pu27 G-quadruplex DNA (unknown origin) assessed as induction of parallel G-quadruplex formation in absence of K+ ions by CD spectroscopic analysis; procedure, shortened: as §1
[3] = Inhibition of NM23-H2 binding to 5'-FAM labeled c-Myc Pu27 G-quadruplex DNA (unknown origin) preincubated for 1 hr followed by NM23-H2 addition by electrophoretic mobility shift assay
Procedure, shortened: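 Annealed labelled Pu27 (1.5 μM) was preincubated with 10 μM agent or 5% DMSO for 1 h at 25 °C. […] Complexes were resolved on 5% native PAGE in 0.5× TBE at 4 °C, 150 V. Inhibition was taken against the no-compound complex band (set as 100%); three runs, Hill-fit IC50.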

[4] = species: Homo sapiens; test: Stabilization of c-Myc G-quadruplex DNA in human Raji cells assessed as decrease in amplification of exon-1 after 12 hrs by RT-PCR method; type: cell-based
Procedure, shortened: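 Exon-specific assay: RAJI and CA46 cells exposed to various ligand concentrations for 12 h; total RNA (2 μg) reverse-transcribed with oligo dT18 and M-MLV (42 °C 1 h). c-MYC exon 1 and exon 2, NM23-H2 and β-actin amplified by real-time PCR, products run on 1% agarose; untreated cells as control; three repeats, two-tailed unpaired t test.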

[5] = species: Homo sapiens; test: Effect on c-Myc DNA translocated chromosome product in human CA46 cells assessed as decrease in amplification of exon-2 up to 4 uM after 12 hrs by RT-PCR method; type: cell-based
Procedure, shortened: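 RAJI cells, which retain NHE III1, and CA46 cells, which lack NHE III1 and the P1/P2 promoters, were exposed to graded compound concentrations for 12 h. Total RNA (2 μg) was reverse-transcribed with oligo dT18 and M-MLV. c-MYC exons 1 and 2, NM23-H2 and β-actin were amplified by real-time PCR against untreated cells. Three repeats were done; two-tailed unpaired t-test.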

[6] = test system: U-266; test: Antiproliferative activity against human U266B1 cells after 12 hrs by MTT assay; type: functional, cell-based; details: U-266, 12 h
Procedure, shortened: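 RAJI, CCRF-CEM and U266B1 cells were seeded at 5 × 10^3 cells per well and exposed to compound for 12 h, with a DMSO vehicle control. MTT at 0.5 mg/mL was added for 4 h at 37 °C, then lysis solution overnight at 37 °C, and A570 was read. Assays were run in triplicate. IC50 was taken from the percentage survival relative to the negative control.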

[7] = species: Homo sapiens; test: Stabilization of c-Myc G-quadruplex DNA in human Raji cells assessed as downregulation of c-Myc protein level at 1 uM by Western blot method; type: cell-based; details: TDE = time-dependent effect
Procedure, shortened: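 Western blot of RAJI cells treated either with 1 μM for 6, 12, 24 and 48 h or with graded concentrations for 6 h. Lysed in 1% NP-40, 50 μg protein/lane on 3–12% SDS-PAGE, nitrocellulose, probed for c-MYC, NM23-H2, GAPDH loading control, HRP secondary with ECL; untreated control, three replicates.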

[8] = species: Homo sapiens; test: Inhibition of NM23-H2 binding to c-Myc G-quadruplex DNA in human Raji cells up to 4 uM after 6 hrs by ChIP-PCR method; type: cell-based
[9] = test system: Raji; test: Cell cycle arrest in human Raji cells assessed as accumulation at G2/M phase after 12 hrs by propidium iodide staining based flow cytometry (reference value: 24.4%); type: functional
[10] = test system: Raji; test: Cell cycle arrest in human Raji cells assessed as accumulation at S phase after 24 hrs by propidium iodide staining based flow cytometry (reference value: 32.2%); type: functional
[11] = test system: Raji; test: Induction of apoptosis in human Raji cells assessed as late apoptotic cells at 0.5 uM after 12 hrs by Annexin V-FITC/propidium iodide staining based flow cytometry relative to control; type: functional
Procedure, shortened: (§2)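 RAJI cells exposed to compound or control medium for 12 or 48 h were washed in PBS and resuspended in binding buffer. They were stained with FITC annexin V and PI for 15 min in the dark, and fluorescence was measured by flow cytometry.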

[12] = test system: Raji; test: Induction of apoptosis in human Raji cells assessed as necrotic cells at 0.5 uM after 12 hrs by Annexin V-FITC/propidium iodide staining based flow cytometry relative to control; type: functional; procedure, shortened: as §2
[13] = test system: Raji; test: Induction of apoptosis in human Raji cells assessed as late apoptotic cells at 1 uM after 12 hrs by Annexin V-FITC/propidium iodide staining based flow cytometry relative to control; type: functional; procedure, shortened: as §2
[14] = test system: Raji; test: Induction of apoptosis in human Raji cells assessed as early apoptotic cells at 0.5 uM after 48 hrs by Annexin V-FITC/propidium iodide staining based flow cytometry (reference value: 1.8%); type: functional; procedure, shortened: as §2
[15] = test system: Raji; test: Induction of apoptosis in human Raji cells assessed as late apoptotic cells at 0.5 uM after 48 hrs by Annexin V-FITC/propidium iodide staining based flow cytometry (reference value: 0.1%); type: functional; procedure, shortened: as §2

Structure (SMILES): CN(C)CCCNc1c2ccccc2nc2c1oc1ccc(OCC3CCN(C)CC3)cc12
- Activity [1]: Dose-dependent effect
- Activity [2]: Active
- IC50 [3]: 1.56 µM
- Activity [4]: Dose-dependent effect
- Activity [5]: inactive
- IC50 [6]: 23 µM
- Activity [7]: Tde
- Activity [8]: Active
- Activity [9]: 29.3%
- Activity [10]: 19.4%
- Activity [11]: 0.2%
- Activity [12]: 0%
- Activity [13]: 0.3%
- Activity [14]: 12.2%
- Activity [15]: 0.7%
